# Compounds with a hit are over-represented: about 1.7% of the library has one in this group of screens.
# EP2 modulator: EP2 receptor modulators, cAMP readout, primary screen, cell-based, HTRF cAMP, PGE2 stimulation. 260,000 tested, 0.83% active. induction, % at 25 µM. EP2-expressing cells, cAMP HTRF FRET, PGE2 co-stimulation;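 active means compounds whose cAMP rise, as percent of the full-agonist control response, exceeds 60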;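 further: rat C6 glioma line stably carrying human EP2 under a CMV promoter; the protocol text gives 20 µM as final concentration; 100% = response of wells given 1 µM PGE2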
# Target sequence (P43116 whole entry, looked up): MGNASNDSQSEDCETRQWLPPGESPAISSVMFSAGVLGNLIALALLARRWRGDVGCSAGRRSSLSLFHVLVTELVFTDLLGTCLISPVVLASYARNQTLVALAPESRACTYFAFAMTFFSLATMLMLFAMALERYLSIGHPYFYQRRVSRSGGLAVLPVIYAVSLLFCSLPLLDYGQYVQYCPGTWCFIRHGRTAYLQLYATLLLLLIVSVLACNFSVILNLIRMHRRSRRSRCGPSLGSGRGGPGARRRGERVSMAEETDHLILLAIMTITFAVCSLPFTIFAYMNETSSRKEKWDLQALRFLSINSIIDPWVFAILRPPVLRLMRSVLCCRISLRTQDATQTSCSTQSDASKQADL
# EP2 antag: human EP2 receptor antagonists, primary screen, TR-FRET cAMP, C6 glioma cells; C6 glioma cells expressing human EP2; cells stimulated with saturating PGE2; Prostaglandin E2 receptor EP2 subtype (Homo sapiens), P43116; 260,000 tested, 0.52% active; inhibition, % at 25 µM;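 active means percent inhibition above 40 after rounding to a whole number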;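 further: rat C6 glioma host cells with rolipram phosphodiesterase inhibitor present; the protocol text gives 20 µM as final concentration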
# Hsp70 activator: Hsp70 transcriptional activators, primary screen, cell-based, HeLa, Hsp70 promoter luciferase, luminescence, 10 µM | HeLa Hsp70 promoter luciferase reporter; scaled: vehicle 0, proteasome-inhibitor control 100% | activation, % at 10 µM | 200,000 tested, 0.04% active | AID 1203, 2008;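 active means activation above the mean across all tested compounds plus 3 SD, cutoff set per campaign, cut at about 5.5% in these data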;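 further: 100% = MG132 at 30 µM as the positive control and 0% = DMSO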
# Dynein cargo inh: inhibitors of GR-EGFP nuclear translocation, primary screen, dynein cargo transport inhibitor project, imaging, high-content, 3617.4 mouse cells. AID 1381, 2008. 220,000 tested, 0.47% active. test concentration mostly 20 µM; stimulated with dexamethasone, 1 µM; hits give low values. z-score, hits read low;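 active means plate z-score of nuclear minus cytoplasmic receptor signal below a set negative limit, without overly bright fluorescence or cell loss, cut at about -3.5 in these data, passing the limit was not always enough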;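 further: z-score of nuclear minus cytoplasmic ring GR-EGFP intensity difference per well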
#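 Buffer or medium: Induction medium lacking tetracycline, stripped serum | Also added: Dexamethasone agonist, 1.0 µM final, for 30 min | Timing: 48 h induction, 1 h compound, 30 min dex at 37 °C | Detection: Formaldehyde fixation, Hoechst nuclear stain, 10x automated fluorescence imaging | Measure: Nuclear versus cytoplasmic GR-EGFP signal, averaged per well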
# EP2 cAMP induct: cAMP induction in EP2, EP4, beta2-AR and parental cells, confirmation, counter-screen for EP2 modulator project, cell-based, five parallel assays, C6 glioma, HEK293. shares compounds with EP2 modulator. cAMP HTRF induction; plus low (about EC15) PGE2 agonist. calls only at 20 µM (by protocol). 1,300 tested, 47% active. AID 1080, 2008;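 active means cAMP induction above 50% in the main assay while under 30% in all four parallel counter assays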;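 further: rat C6 glioma cells stably expressing human EP2 receptor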
# The depositor's hits bear a star; i = inactive; / = no result shown; + = active, no number; ! = not active in a repeat.
SMILES,EP2 modulator,EP2 antag,Hsp70 activator,Dynein cargo inh,EP2 cAMP induct
CCC(=O)N1CCN(c2nc(-c3ccccc3)c3c(c2C#N)CCCC3)CC1,81*,14,0,0.24,i
C=CCn1c(=NC(=O)c2ccco2)sc2cc(C(=O)OC)ccc21,11,5,0,-0.81,/
Cc1ccc2cc(CN(Cc3nnnn3CCc3ccccc3)C3CCCC3)c(=O)[nH]c2c1,53,8,/,/,/
N#Cc1c(NC(=O)CSc2nncn2-c2ccccn2)sc2c1CCCC2,-41,15,/,/,/
CCCc1cc2nnc(SCC(=O)N3c4ccccc4CCc4ccccc43)n2c(N)n1,14,11,/,/,/
CC(=O)N(Cc1cccs1)Cc1cc2ccc(C)c(C)c2nc1Cl,77*,8,0,-1.1,i
CC(=O)Oc1c2c(c3c(c1CC=C(C)C)O[C@]14C(=C[C@@H]5CC1C(C)(C)OC4(C/C=C(\C)C(=O)O)C5=O)C3=O)OC(C)(CCC=C(C)C)C=C2 (some centres not stated),51,12,/,/,i
CCOc1ccc2[nH]c(=O)c(CN(C(=O)Nc3cccc(Cl)c3)C3CCCC3)cc2c1,-40,14,/,/,/
O=C1CCCc2ccccc2N1Cc1cccc(Cl)c1,72*,9,0,0.64,i
CCOC(=O)c1oc2ccccc2c1NC(=O)c1cccc(OC)c1OC,66*,10,0,-0.28,i
CCOc1ccc(N(Cc2ccc(OC)cc2)C(=O)c2ccco2)cc1,65*,7,0,0.7,i
CCCCOC(=O)n1c(=S)oc2cc(Cl)ccc21,71*,13,0,0.11,i
Cc1sc(NC(=O)CN2CCOCC2)c(C(=O)c2ccccc2)c1C,69*,1,0,-0.58,i
O=C(Cn1nc2c3ccccc3nc(Cc3ccccc3)n2c1=O)N1CCOCC1,-7,11,/,/,/
COc1cc2ccccc2cc1C(=O)NC(=S)Nc1cc(C(=O)O)ccc1C,100*,2,0,1,+
COc1ccc(Cl)cc1C(=O)Nc1ccc2oc(=O)ccc2c1,-25,6,/,/,/
CSc1nc(Sc2ccccc2)c2ccccc2n1,79*,14,0,0.19,i
COc1cccc2[nH]c3c(N4CC(C)CC(C)C4)ncnc3c12 (configuration not stated),90*,/,0,0.056,+
Cn1c(=O)c2c(nc(CN3CCN(c4ccccc4)CC3)n2Cc2ccccc2Cl)n(C)c1=O,58,6,0,-0.29,i
COc1ccc2nc3cc(Cl)ccc3c(C#N)c2c1,-1,4,/,-0.84,/
Cn1c(COc2cccc3ccccc23)nnc1SCC(=O)NC1CCCC1,22,7,/,/,/
CCC(=O)N1N=C(c2ccc(NS(=O)(=O)CC)cc2)CC1c1ccco1 (configuration not stated),-1,12,/,/,/
COc1ccccc1N(C(=O)NCc1ccccc1)C1=NCC(C)S1 (configuration not stated),69*,9,0,-1.1,+
CN1CCN(c2nc(-c3ccccc3)nc(-c3ccccc3)c2C#N)CC1,36,1,0,-0.15,/
Cc1ccc(-n2sc3ccccc3c2=O)cc1S(=O)(=O)N1CCCCC1,-14,7,0,-0.85,/
SMILES,EP2 modulator,EP2 antag,Hsp70 activator,Dynein cargo inh,EP2 cAMP induct
CC(=C\c1ccccc1)/C=C1/SC(=S)N(C(C(=O)O)C(C)C)C1=O (configuration not stated),54,6,0,-0.13,+
COCCN1Cc2cc3cc(C)ccc3nc2SC1=Nc1ccc(OC)cc1OC,-14,7,/,/,/
Cc1cccc(NC2=NC(=S)N(c3ccc(C(=O)O)cc3)C23CCCCC3)c1,97*,/,0,-0.57,+
CCCCCn1c(CN2CCN(c3cc(Cl)ccc3C)CC2)nc2c1c(=O)[nH]c(=O)n2C,78*,6,0,0.24,i
COc1ccccc1/C=N/N(C(C)=O)c1nc(-c2ccc(F)cc2)cs1,73*,3,0,-0.24,i
Cc1c(/C=N/Nc2ccc([N+](=O)[O-])cn2)c2ccccc2n1Cc1ccccc1,12,4,/,0.11,/
N#CC1(Cc2ccccc2Cl)c2ccccc2C=CN1C(=O)c1ccccc1 (configuration not stated),70*,/,0,2.2,i
Cn1ccnc1C1(O)COC2(CCN(C(=O)c3ccc4c(c3)OCCO4)CC2)C1 (configuration not stated),-4,/,/,/,/
CN1[C@@H](C(=O)NCc2ccccn2)C[C@@H](c2ccc(F)cc2)NS1(=O)=O,-11,/,/,/,/
COC1=C(OC)C(=O)C(CCCCCCCCCCO)=C(C)C1=O,/,22,0,/,/
O=C(Cc1ccccc1F)N1CCC(n2nnc3ccccc3c2=O)CC1,-38,4,/,/,/
Cc1nn2c(NCCO)c3c(nc2c1-c1ccccc1)CCCC3,-27,/,/,/,/
O=C(COc1ccccc1)Nc1cc(C(F)(F)F)ccc1N1CCCC1,79*,19,0,-0.57,i
Cc1ccc(NC2=C(C(=O)c3ccccc3)N(C)S(=O)(=O)c3ccccc32)cc1,66*,20,0,0.47,i
CC1=C/C(=C(/c2ccc(O)c(C)c2)c2ccccc2C(=O)O)C=CC1=O,51,5,/,/,i
CS(=O)(=O)c1cncnc1C1CCCN(C(=O)c2cccc3nccnc23)C1 (configuration not stated),13,/,/,/,/
CCC(=O)Oc1ccc2c(C)cc(=O)oc2c1C(=O)CC,4,4,/,-0.15,/
CCc1nnc(NC(=O)CSc2nnc(COc3cccc(C)c3)n2C)s1,6,6,/,/,/
C[C@H](CCC(=O)O)[C@@H]1CC[C@@H]2[C@H]3CC[C@@H]4C[C@H](O)CC[C@@]4(C)[C@@H]3CC[C@]21C,51,35,/,/,i
O=C(CSc1nnc(-c2cc3ccccc3cc2O)n1Cc1ccco1)c1ccc(F)cc1,50,3,-1,-0.39,i
CCOC(=O)c1c(NC(=O)c2ccc(N3C(=O)[C@@H]4[C@H](C3=O)[C@H]3C=C[C@@H]4C3)cc2)sc2c1CC(C)CC2 (some centres not stated),55,17,0,0.15,i
Cc1cccc(C(=O)Nc2cccc(OCC(=O)O)c2)c1,95*,1,0,-0.64,+
COC(=O)c1c(NC(NC(=O)C(C)C)C(Cl)(Cl)Cl)sc2c1CCCC2 (configuration not stated),56,4,0,-0.14,i
Cc1onc(-c2c(F)cccc2Cl)c1C(=O)OCn1nnc2ccccc2c1=O,77*,7,0,-1.3,i

# Screens: PubChem BioAssay, several laboratories
